# Sampled rows, rich in hits. Any-hit rate of the full collection: about 3.5%.
# RGS4 act – potentiators or activators of RGS4 | B-score at 10 µM | HEK293 M3R/inducible RGS4, carbachol calcium flux Fluo4; stronger effect = lower value | 0.92% of 310,000 active;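 active means B-score of the integrated calcium signal more than 4 SD below the library mean, with starting fluorescence not abnormally high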;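 further: negative B-score means reduced calcium response which marks RGS4 activation or potentiation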
#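 System – HEK293 FlpIn-TREx cells, stable M3R, doxycycline-inducible RGS4 · Reagent – ECmax carbachol challenge · Times – compound preincubation 20 min at room temperature before agonist · Technique – Fluo4 fluorescence kinetic imaging of calcium · Measure – B score of integrated Fluo4 ratio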
# RGS4 block – inhibitors of human RGS4; AID 463165; B-score at 10 µM; P49798; 0.45% of 310,000 active; HEK293 M3R/RGS4 inducible, Fluo-4 calcium flux; stronger effect = higher value; triggered by carbachol at its EC20;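 active means B-score, a plate-corrected calcium signal, over three deviations above library mean, with baseline fluorescence within five deviations of library mean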;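 further: RGS4 expression induced by doxycycline in cells with stable M3 receptor; B-score is computed from the integrated fluorescence ratio over baseline after carbachol; higher B-score means a larger calcium signal and so more RGS4 inhibition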
# Target sequence (P49798 whole entry, looked up): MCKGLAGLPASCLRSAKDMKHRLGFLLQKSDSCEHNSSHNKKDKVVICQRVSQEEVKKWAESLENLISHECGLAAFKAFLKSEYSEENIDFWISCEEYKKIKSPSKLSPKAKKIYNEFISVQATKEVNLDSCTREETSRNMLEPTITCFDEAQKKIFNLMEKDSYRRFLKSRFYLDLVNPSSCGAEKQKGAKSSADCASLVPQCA
# MrgX1 PAM – human MrgX1 positive allosteric modulation, primary screen | MrgX1-HEK293, Fluo-4 calcium flux, FDSS; stronger effect = higher value | B-score at 10 µM | 0.63% of 310,000 active | AID 588675;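 active means plate-corrected calcium response at least 3 library SD above typical, normal starting fluorescence, not activating the receptor alone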;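 further: compound read alongside a low EC10 to EC30 dose of BAM8-22 agonist; peak minus trough fluorescence over baseline measured at the second addition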
# Target sequence (Q96LB2 whole entry, looked up): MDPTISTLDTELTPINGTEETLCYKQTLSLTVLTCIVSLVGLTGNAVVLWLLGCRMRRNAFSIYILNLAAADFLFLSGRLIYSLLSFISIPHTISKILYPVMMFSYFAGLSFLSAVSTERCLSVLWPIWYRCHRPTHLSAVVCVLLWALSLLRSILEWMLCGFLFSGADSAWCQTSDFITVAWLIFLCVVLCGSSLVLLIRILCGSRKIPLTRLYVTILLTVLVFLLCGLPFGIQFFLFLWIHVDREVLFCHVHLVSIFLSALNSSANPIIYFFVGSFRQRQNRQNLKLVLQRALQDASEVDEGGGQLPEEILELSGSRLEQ
# MrgX1 antag – human MrgX1 receptor antagonism, primary screen | Q96LB2 | MRGX1-HEK293 calcium flux, Fluo-4, BAM8-22 antagonism; stronger effect = lower value | B-score at 10 µM | 1.3% of 310,000 active | AID 588676;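 active means calcium-response B-score plate-corrected more than 3 library SD below zero, starting fluorescence within 5 deviations, no agonist response on first addition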;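 further: peak minus trough fluorescence over baseline after final BAM8-22 challenge near maximal dose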
# MrgX1 agonist – activates human MrgX1 receptor signaling. Q96LB2. MrgX1-HEK293 cells, Fluo-4 calcium fluorescence, agonist mode; stronger effect = higher value. B-score at 10 µM. 0.44% of 310,000 active. AID 588627;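 active means calcium response B-score plate-corrected fluorescence ratio at least 3 library SD, with starting fluorescence B-score inside 5 SD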
#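 Assay system: stable human MrgX1 HEK293 cell line. Quantity: 15,000 cells per well. Schedule: cells plated overnight, dye loaded 0.5 h 37 °C, 0.5 h room temperature. Detection: Fluo-4 NW calcium-flux fluorescence, kinetic read. Read-out basis: peak-minus-minimum fluorescence over baseline, converted to B scores. Control set: positive and negative control wells on each plate.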
# * = called active by the depositor; i = inactive; . = no result shown; ! = a repeat was not active.
SMILES,RGS4 act,RGS4 block,MrgX1 PAM,MrgX1 antag,MrgX1 agonist
Cc1ccnc(NC(=O)CSc2ccc3c(c2)OCCO3)c1,-7.34*,i,i,i,i
CC(C)N(CCc1ccncc1)C(=S)Nc1cccc(Cl)c1,i,i,i,i,i
CCOc1ccc(N(C(=O)c2snc(C(N)=O)c2N)C(C(=O)NC2CCCC2)c2ccncc2)cc1 (stereo not given),i,i,i,i,i
CC1=CC(=Nc2c(C)n(C)n(-c3ccccc3)c2=O)C=C(C)C1=O,i,i,i,i,i
Cc1ccc(-c2nc(C(=O)NCC3CCCO3)cc3c2[nH]c2ccccc23)cc1 (stereo not given),-7.04*,i,i,i,i
COc1cc(NC(=O)CCS(=O)(=O)c2ccc3c(c2)n(C)c(=O)c(=O)n3C)cc(OC)c1,i,i,i,i,i
Cc1cc(C)cc(NC(=O)N2CCCN(Cc3c(F)cccc3Cl)CC2)c1,i,i,i,i,i
Cc1[nH]n(-c2ccccc2)c(=O)c1C(c1ccccc1[N+](=O)[O-])C(C#N)C#N (stereo not given),i,i,i,i,35.9*
COc1ccc2[nH]c3c(c2c1)CCNC3c1ccc([N+](=O)[O-])o1 (stereo not given),i,i,i,-5.63*,i
COc1cccc(Oc2cc(NN3CCCCC3)c([N+](=O)[O-])cc2[N+](=O)[O-])c1OC,-9.12*,i,i,i,i
Cc1ccccc1-n1c(SCc2c(C)noc2C)nnc1-c1c[nH]c2ccccc12,i,i,i,-4.54*,i
COc1ccc(/C=C2\SC(=Nc3ccccc3)NC2=O)cc1,i,i,i,i,i
O=C1C2=C(C(c3ccccc3)=NCCN2)C(c2cccc([N+](=O)[O-])c2)N1c1ccccc1 (stereo not given),i,i,i,i,i
O=Cc1cccc(OC(=O)Nc2ccccc2)c1,i,i,i,i,i
Cc1c(CC(=O)N2C[C@H]3C[C@@H](C2)c2cccc(=O)n2C3)c(=O)oc2cc3occ(C(C)(C)C)c3cc12,i,i,i,i,i
O=C(N=Nc1ccc(NOC(=O)c2ccccc2Br)cc1)c1ccccc1O,i,i,12*,i,i
O=C(NCCc1c[nH]c2ccccc12)c1ccc(F)cc1F,i,i,i,i,i
Cc1ccc(S(=O)(=O)Nc2cc(=O)[nH]c3c2CCC3)cc1,i,i,i,i,i
CCN(CC(=O)Nc1cccc(OC)c1)CC(=O)Nc1ccc(C)cc1Cl,i,i,i,i,i
O=C(NC1CCS(=O)(=O)C1)c1ccc(S(=O)(=O)N2CCCCC2)cc1 (stereo not given),i,i,i,i,i
CC(C)(C)OC(=O)C(C)(C)O/N=C(\C(=O)O)c1csc(N)n1,i,i,i,i,i
O=C(COC(=O)[C@@H]1CCCN1S(=O)(=O)c1ccccc1F)Nc1ccc(OC(F)F)cc1,i,i,i,i,i
Fc1ccc(-c2n[nH]c(=S)c3ccccc23)cc1,i,i,i,i,i
Cc1ccc(C(=O)O/N=C2\CC3CCC2(C)C3(C)C)cc1 (stereo not given),i,i,6.59*,i,i
CC(C)CNC(=O)/C(C#N)=C1\N=C(NC(=O)c2ccco2)c2ccccc21,i,i,i,-4.77*,i
SMILES,RGS4 act,RGS4 block,MrgX1 PAM,MrgX1 antag,MrgX1 agonist
Cc1cccn2c(=O)c3cc(C(=O)NCCc4ccccc4)c(=N)n(Cc4ccco4)c3nc12,-8.64*,i,i,i,i
CC(C)(CNC(=O)c1ccc(NS(=O)(=O)c2ccc(F)cc2)cc1)N1CCOCC1,i,i,i,i,i
N=c1c2c(-c3ccccc3)c(-c3ccccc3)n(Cc3ccco3)c2ncn1Cc1ccco1,-6.95*,i,i,-8.09*,i
Cc1ccc(CNS(=O)(=O)c2c(C(=O)N3CCCCC3)c(C)n(C)c2C)o1,i,i,i,i,i
O=C(COC(=O)[C@@H]1CCCN1S(=O)(=O)c1ccc(Cl)cc1)NC12CC3CC(CC(C3)C1)C2,i,i,i,i,i
CCOCCCn1c(=N)c(C(=O)NCc2ccc3c(c2)OCO3)cc2c(=O)n3cccc(C)c3nc21,-8.46*,i,i,i,i
O=C(c1ccncc1)N1CCN(S(=O)(=O)c2cccc(Cl)c2)CC1,i,i,i,i,i
O=C(CCl)N(c1ccccc1)C1CCCCC1,-7.04*,i,i,i,i
Cc1ccc(-n2sc3ccccc3c2=O)cc1S(=O)(=O)N1CCCCC1,i,i,i,i,i
CN(Cc1ccccc1)CC(O)COc1ccc(CNCc2ccc(Cl)s2)cc1 (stereo not given),i,i,i,i,i
Cc1cc(Br)ccc1NC(=O)CN(C)C(=O)Cn1c(=O)cnc2ccccc21,i,i,i,i,i
COCc1c(Br)c(C)nc(OCC(=O)N/N=C/c2cc(C)n(-c3ccc([N+](=O)[O-])cc3)c2C)c1C#N,-7.87*,i,i,i,i
N#C/C(=C\c1ccc2c(c1)OCCO2)C(=O)Nc1nccs1,i,i,i,i,52.1*
CN(NC1CC(=O)N(c2ccccc2)C1=O)c1ccccc1 (stereo not given),.,.,i,i,i
O=C(Oc1ccc(Br)cc1C(=S)N1CCOCC1)c1ccc([N+](=O)[O-])cc1[N+](=O)[O-],-7.51*,i,i,i,i
O=C(/C=C/Nc1ccc(Br)cc1F)c1ccccc1,i,i,i,-5.95*,i
Nc1nc(NCC2CCCO2)nc(Nc2ccc(Cl)cc2)c1[N+](=O)[O-] (stereo not given),i,i,6.83*,i,i
CCCC(=O)C1=C(O)C(C(=O)OC)C(C)(C)CC1=Nc1cccc2ccccc12 (stereo not given),i,i,8.07*,i,i
O=[N+]([O-])c1cc([N+](=O)[O-])c(Oc2ccc(Cl)c3cccnc23)cc1NN1CCCCC1,i,i,i,i,i
Cc1cnc(C(=O)OC(C)C(=O)NCc2ccccc2)cn1 (stereo not given),i,i,i,i,i
COC12NC(=O)N(C)C1(OC)C(=O)N(C)C(=O)N2C (stereo not given),i,i,i,i,i
CCOC(=O)C1=C(COCCN)NC(C)=C(C(=O)OC)C1c1ccccc1Cl (stereo not given),i,i,i,i,27.1*!
O=C(CSc1nnc(-c2cccnc2)o1)Nc1nccs1,i,i,i,i,i
Cc1ccccc1C1CC(c2cccs2)Nc2nnnn21 (stereo not given),i,i,i,i,i
